Shown are actives, neighbours in structure and some others; about 2.2% of the full set was active somewhere.
M1 antag = human CHRM1 antagonism; P11229; CHO-K1 hM1, Fluo-8 calcium fluorescence, ACh EC80 antagonist; inhibition, % at 3 µM; hit rate 1.3% among 360,000; AID 588852;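 active = percent inhibition above its own plate's cutoff, namely the mean of that plate's compound wells plus 3 SD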;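 also: peak over basal fluorescence ratio during 140 s after agonist addition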
CHRM5 antagonist = blocks acetylcholine activation of human M5 receptor; P08912; CHO-hM5 cells, Fluo-8 calcium fluorescence, ACh EC80; inhibition, % at 3 µM; hit rate 0.59% among 360,000;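 active = inhibition above a per-plate cutoff, the mean of that plate's test compounds plus 3 SD, cut at about 27% in these data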
Target sequence (P08912 whole entry, looked up): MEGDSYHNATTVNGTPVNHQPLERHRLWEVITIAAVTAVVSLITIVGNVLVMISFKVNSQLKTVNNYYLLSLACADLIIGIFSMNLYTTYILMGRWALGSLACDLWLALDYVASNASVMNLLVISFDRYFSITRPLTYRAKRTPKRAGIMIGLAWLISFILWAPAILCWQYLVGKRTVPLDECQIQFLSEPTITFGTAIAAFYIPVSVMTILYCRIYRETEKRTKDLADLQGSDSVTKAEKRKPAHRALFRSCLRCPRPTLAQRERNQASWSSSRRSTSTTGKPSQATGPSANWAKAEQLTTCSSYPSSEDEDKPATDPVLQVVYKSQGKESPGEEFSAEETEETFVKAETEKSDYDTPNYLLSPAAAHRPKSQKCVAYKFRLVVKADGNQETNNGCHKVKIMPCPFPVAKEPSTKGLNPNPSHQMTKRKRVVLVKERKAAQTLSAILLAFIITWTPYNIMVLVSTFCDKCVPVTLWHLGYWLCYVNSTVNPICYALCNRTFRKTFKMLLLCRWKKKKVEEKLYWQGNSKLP
CHRM1 PAM = human CHRM1 positive allosteric modulation | P11229 | CHO-K1 hM1, Fluo-8 calcium fluorescence, ACh EC20; 0% = ACh EC20, 100% = maximal ACh | activation, % at 3 µM | hit rate 0.088% among 360,000; in the data active = activation above about 19%, passing the limit was not always enough
M1 ag = agonists of human M1 muscarinic receptor. hit rate 0.33% among 360,000. CHO-K1 hM1, Fluo-8 calcium fluorescence, agonist mode; 0% DMSO, 100% acetylcholine EC100. P11229. activation, % at 3 µM. AID 588814;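 active = activation above the run's mean compound activation plus 3 SD, cut at about 16% in these data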;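 also: peak over basal fluorescence ratio within a 140 s kinetic read after compound addition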
M5 PAM = potentiates acetylcholine response at human M5 receptor; P08912; CHO-K1 hM5, Fluo-8 calcium, ACh EC20 PAM; 0% = ACh EC20, 100% = ACh EC100; activation, % at 3 µM; hit rate 0.3% among 360,000; AID 624038;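 active = activation above the run cutoff, the mean activation of all test compounds plus 3 SD, cut at about 18% in these data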
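system = human M5 receptor in CHO-K1 cells | reagent = EC20 acetylcholine as agonist stimulus | compound dosing = single-point, 3 µM nominal | incubation = Fluo-8 loading 80 min at 37 °C plus 30 min room temperature | detection = Fluo-8 calcium dye fluorescence, kinetic read | benchmarks = low control EC20 acetylcholine (0%), high control EC100 acetylcholine (100%)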
M5 ag = agonists of human muscarinic M5 receptor (CHRM5) | activation, % at 3 µM | CHO-K1 hM5 cells, Fluo-8 calcium fluorescence; 0% DMSO wells, 100% maximal acetylcholine response | AID 624037 | hit rate 0.19% among 360,000 | P08912;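 active = activation above the run's mean over test compounds plus 3 SD, cut at about 23% in these data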;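 also: signal is peak over basal fluorescence ratio across the kinetic read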
Of the large screens only hits and unclear results are named; the others gave an inactive call; ! = a repeat was not active.

C(=C\c1ccccc1)/CN1CCN(C(c2nnnn2-c2ccc3c(c2)OCCO3)C2CC2)CC1 (stereo unspecified)	none
CCOC(=O)c1sc(SC)c2c1CCCC2=O	none
Cc1ccccc1NS(=O)(=O)c1ccc(C(=O)N2CCN(c3ccccn3)CC2)cc1	none
FC(F)(F)c1cccc(N2CCN(C(=S)NC3CCCC3)CC2)c1	M1 antag 33
Cn1c(=O)c(NC2CCCCC2)c2c3c(cccc31)C(=O)c1ccccc1-2	none
COc1ccc(C(c2nnnn2-c2ccc3c(c2)OCCO3)N2CCN(C/C=C/c3ccccc3)CC2)cc1 (stereo unspecified)	M1 antag 94, CHRM5 antagonist 67
COc1ccc(/C(O)=C2\C(=O)C(=O)N(c3cc(C)on3)C2c2ccc(OC)c(OC)c2)cc1OC (stereo unspecified)	none
CCN(CC)S(=O)(=O)c1cccc(NC(=O)/C=C/c2cccc([N+](=O)[O-])c2)c1	CHRM5 antagonist 32.5
CCOC(=O)COc1nc(-c2ccccc2)cc(-c2ccco2)c1C#N	M1 antag 40
CCN(CC)S(=O)(=O)c1cccc(NC(=O)CNc2cccc(S(=O)(=O)N3CCCC3)c2)c1	M1 antag 41.6, CHRM5 antagonist 37.9
O=C(c1ccc(S(=O)(=O)Nc2ccccc2F)cc1)N1CCN(c2ccccn2)CC1	M1 antag 51
CCOc1ccccc1NC(=O)CCCNC(=O)c1ccc(Cl)cc1	none
O=C(NCCC1=CCCCC1)C1CC(=O)N(Cc2ccccc2)C1 (stereo unspecified)	none
CC(=O)Nc1ccc(N2CCOCC2)c(S(=O)(=O)Nc2ccccc2Cl)c1	none
CCOC(=O)c1c(NC(=O)C(C)N2CCN(C(=O)c3ccco3)CC2)sc2c1CCCC2 (stereo unspecified)	M1 antag 37, M1 ag 20, M5 ag 27
CCOC(=O)N1CCN(C(=O)c2cc3c(s2)-c2ccc(Cl)cc2S(=O)(=O)C3)CC1	none
CCOC(=O)COc1nc(-c2ccc(Cl)cc2)cc(-c2ccco2)c1C#N	none
COc1ccc(OC)c(CNc2ncc(-c3cccc([N+](=O)[O-])c3)n2C)c1	M1 antag 45
Cc1cccc(OCC(=O)Nc2ccc(N3CCN(C(=O)c4ccccc4)CC3)cc2)c1C	M1 antag 27
O=C(C1CCCN(Cc2ccc3c(c2)OCO3)C1)N1CCCC1 (stereo unspecified)	none
O=C1Nc2ccccc2/C1=C\C(=O)c1ccccc1	none
COC(=O)c1nn(C)c(=O)[nH]c1=O	none
Cc1ccc(C(=O)c2nccn2C)cc1C	none
Cc1cc(O)c(-c2cc(C(=O)Nc3ccc(S(=O)(=O)N4CCOCC4)cc3)[nH]n2)cc1C	none
CCCNS(=O)(=O)c1cccc(C(=O)OCc2cc(=O)oc3cc(OC)ccc23)c1	none
CC(c1ccccc1)n1c(N2CCNCC2)nc2c1c(=O)[nH]c(=O)n2C (stereo unspecified)	M1 antag 69
Cc1cc2nc3n(c2cc1C)CC1CC(C(=O)NCC2CC2)N(C)C31 (stereo unspecified)	M1 antag 42
COc1ccc2oc(C(=O)Nc3nccs3)c(C)c2c1	none
O=C(Nc1ccc(S(=O)(=O)Nc2ncccn2)cc1)C12CC3CC(CC(Cl)(C3)C1)C2	none
NC(=O)c1ccsc1NC(=O)COC(=O)Cc1c[nH]c2ccccc12	none
COc1ccc(-c2cn(-c3ccc(SC(F)F)cc3)c3[n+]2CCC3)cc1OC	none
CCN(CC)CCN1C(=O)c2ccccc2NC1c1ccccc1F (stereo unspecified)	M1 antag 89
CC(C)CC1Nc2ncnc(N3CCN(c4ccccn4)CC3)c2N(Cc2ccccc2)C1=O (stereo unspecified)	M1 antag 38!
COc1ccc(C(C(=O)c2ccccc2)c2ccccc2)cc1 (stereo unspecified)	none (no result: M1 antag, CHRM1 PAM, M1 ag)
COc1ccc(C2C3=C(CC(C)(C)CC3=O)OC(N)=C2[N+](=O)[O-])cc1 (stereo unspecified)	none
CCN(CCCNC(=O)CNC(=O)c1nn(-c2ccc(OC)cc2)c(=O)c2ccccc12)c1cccc(C)c1	CHRM5 antagonist 29
COC(=O)c1cnn(-c2ccccc2)c1C(OC)OC	M5 PAM 22
CC(Sc1cnccn1)C(=O)O (stereo unspecified)	CHRM5 antagonist 32
COc1ccc(CN2C(=O)C(CC(=O)NCCCCc3ccccc3)CC(C(=O)N(C)C)=C2C)cc1 (stereo unspecified)	M1 ag 53
CCOc1ccc(N2C(=O)CSC2=S)cc1	M5 PAM 18
O=C(c1cccc(Oc2ccc([N+](=O)[O-])cc2Cl)c1)N1CCOCC1	CHRM5 antagonist 27
O=C(COC(=O)c1cc([N+](=O)[O-])ccc1NCCO)Nc1cccc(S(=O)(=O)N2CCCC2)c1	M1 antag 40
CC(C)CN1CCNC(=O)C1CC(=O)NCc1cnn(-c2cccc(F)c2)c1 (stereo unspecified)	none
Cc1sc2nc(CSC(C)C(=O)Nc3cc(S(C)(=O)=O)ccc3Cl)[nH]c(=O)c2c1C (stereo unspecified)	none
O=C(OCCCOC(=O)c1cc[n+]([O-])cc1)c1cc[n+]([O-])cc1	CHRM1 PAM 26
Cc1ccccc1C(OCCN(C(C)C)C(C)C)c1ccccc1 (stereo unspecified)	M1 antag 101, CHRM5 antagonist 99
CCCCn1c(/N=C/c2ccc(N(C)C)cc2)nc2ccccc21	CHRM1 PAM 21
O=C(NC(Cc1c[nH]c2ccccc12)C(=O)N1CCOCC1)c1cccs1 (stereo unspecified)	none
Cc1ncc(CO)c2cc(S(=O)(=O)c3ccc(F)cc3)c(=O)oc12	M1 antag 22.8
O=c1ccc(-c2ccc(S(=O)(=O)NCC3CCN(Cc4ccccc4F)CC3)s2)n[nH]1	M1 antag 92.6
CCOC(=O)c1ccn(CSc2c(F)c(F)cc(F)c2F)n1	M1 antag 33
O=C(Nc1ccccc1-c1ccccc1)NC1CCN(CC(=O)N2CCOCC2)CC1	M1 antag 35
COc1ccccc1CNC(=O)Cn1nc(C)c([N+](=O)[O-])c1C	none
S=C(NCc1ccncc1)Nc1cccc(Cl)c1	none
Cc1cc([N+](=O)[O-])ccc1P(=O)(O)c1ccc([N+](=O)[O-])cc1C	none
Cc1ccc(S(=O)(=O)N2CCN(C(=O)COC(=O)c3ccc(O)cc3)CC2)c(C)c1	M1 antag 30.3
CCOC(=O)C1CCCN(C(=O)CNC(=O)c2nn(-c3ccc(OC)c(Cl)c3)c(=O)c3ccccc23)C1 (stereo unspecified)	M1 ag 18
Cn1c(NCCc2ccccc2)cc(=O)n(C)c1=O	none
CN(CC(=O)Nc1ccc(N2CCOCC2)cc1)C(=O)c1cc(F)c(F)cc1Cl	none
CC1(C(=O)Nc2ccc3c(c2)OCCO3)CCC(=O)N1CCc1c[nH]c2ccccc12 (stereo unspecified)	none
CCOc1ccc(NC(=O)CSc2nnc(C(C)C)n2CC)cc1	none

Compound activity from PubChem BioAssay.
